Entries after “also recorded” stand apart in the source; their conditions may differ. Read-outs that look alike come from different tables or passages of the source.
What was measured:
TE‐8 cells [1] = test: WST‐8 cell proliferation assay; type: cell-based, human; conditions: for reduced the proliferation of TE‐8 cells by (average ± SD): compared with vehicle‐treated control cells
Method in brief: (§1)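 Human ESCC cells, obtained from the Tohoku University or Riken cell banks and authenticated, were seeded at 1‐5 × 10³ cells per well and cultured overnight. They were then exposed for 48 h to the GLUT1-inhibitor test compound (prepared in DMSO), cisplatin, or both, with DMSO-only wells as control. Surviving cells were read by WST‐8 absorbance at 450 nm. Results are mean ± SD of n = 3 replicates, compared by Student's t‐test.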

GLUT1 [2] = conditions: cited from earlier work
TE‐11 cells [3] = test: WST‐8 cell proliferation assay; type: cell-based, human; conditions: for reduced the proliferation of TE‐11 cells by (average ± SD): compared with vehicle‐treated control cells
Method in brief: as §1

GLUT1 [4] = conditions: cited from earlier work; remark: listed apart in the source
[5] = test system: human lung cancer xenografts; conditions: nude mouse, daily intraperitoneal injection of 10 mg/kg for 10 weeks; cited from earlier work
TE‐8 cells [6] = conditions: read-out: cisplatin IC50 value, low GLUT1 expression, ref GSE36133 and the Genomics of Drug Sensitivity in Cancer; cited from earlier work
TE‐11 cells [7] = conditions: read-out: cisplatin IC50 value, high GLUT1 expression, ref GSE36133 and the Genomics of Drug Sensitivity in Cancer; cited from earlier work

Cc1c(NC(=O)c2cc(C(N)=O)nc3cc(F)ccc23)c(C(F)(F)F)nn1Cc1ccc(C#N)cc1 [BAY‐876]
reduced the proliferation of TE‐8 cells by (average ± SD) (TE‐8 cells [1]; 0.025 nmol/L BAY‐876, 48 h): 59.9% ± 4.9% | inhibition of proliferation of TE‐8 cells (TE‐8 cells [1]; 0.1 nmol/L BAY‐876, 48 h): almost complete inhibition; also recorded: strong anti–proliferative effect | selectivity and affinity for GLUT1 (GLUT1 [2]): high selectivity and affinity | reduced the proliferation of TE‐11 cells by (average ± SD) (TE‐11 cells [3]; 0.025 nmol/L BAY‐876, 48 h): 51.0% ± 8.2% | inhibition of proliferation of TE‐11 cells (TE‐11 cells [3]; 0.1 nmol/L BAY‐876, 48 h): almost complete inhibition; also recorded: strong anti–proliferative effect

O=C(Oc1cccc(F)c1OC(=O)c1cccc(O)c1)c1cccc(O)c1 [WZB117]
efficacy in vitro (GLUT1 [4]; 30 μmol/L): shown efficacy in vitro | blood glucose effect [5]: hyperglycemia | lymphocyte and platelet counts [5]: aberrant lymphocyte and platelet counts | reduction in the volume of human lung cancer xenografts [5]: > 70%

N.N.[Cl][Pt][Cl] [cisplatin]
reduced the proliferation of TE‐8 cells by (average ± SD) (TE‐8 cells [1]; 0.5 μmol/L cisplatin, 48 h): 79.9% ± 2.3% | reduced the proliferation of TE‐11 cells by (average ± SD) (TE‐11 cells [3]; 0.5 μmol/L cisplatin, 48 h): 46.0% ± 6.5% | effect of very low doses of cisplatin on proliferation (TE‐11 cells [3]; 0.2 and 0.4 μg/mL cisplatin, 48 h, TE11 cells transfected with GLUT1‐specific siRNA): strong inhibitory effect | IC50 (TE‐8 cells [6]): 10.1 µM | IC50 (TE‐11 cells [7]): 20.4 µM

O=C(O)C(=O)CBr [3‐bromopyruvate]
proliferation of TE‐8 cells (TE‐8 cells [1]; 50 μmol/L, data not shown): inhibits the proliferation | proliferation of TE‐11 cells (TE‐11 cells [3]; 50 μmol/L, data not shown): inhibits the proliferation

Oc1ccc(/C=C/c2cc(O)cc(O)c2)cc1 [resveratrol]
efficacy in vitro (GLUT1 [4]; 50 μmol/L): shown efficacy in vitro

From article PMC6500964 (Cancer Science, 2019)
